Experimental data collected from several papers.
Observed: cell growth or viability

Structure (SMILES)	cell line	assay	setting	IC50
Cc1cc(C)cc(COc2cc3c(cc2OCc2cc(C)cc(C)c2)[C@H]2C[C@](O)(Cc4cn(Cc5ccc(S(C)(=O)=O)cc5)nn4)C[C@H](C)N2CC3)c1	GES1	MTT	48 h	2050 nM
CC(=O)O[C@@]12CO[C@@H]1C[C@H](O)[C@@]1(C)C(=O)[C@H](O)C3=C(C)[C@@H](OC(=O)[C@H](O)[C@@H](NC(=O)OC(C)(C)C)c4ccccc4)C[C@@](O)([C@@H](OC(=O)c4ccccc4)[C@H]21)C3(C)C	HCC1937	ATP luminescence	72 h	> 2500 nM
C=C(C)C(=O)Nc1ccc(-c2c(-c3ccc(Oc4nccc(C)n4)c(F)c3)c3c(N)ncnc3n2C)cc1	SNU-16	ATP luminescence	96 h	3.25 nM
O=C(Nc1cc(OCCN2CCCC2)c2ccccc2n1)c1cc(Cl)cc(C(=O)Nc2cc(OCCN3CCCC3)c3ccccc3n2)n1	HT-1080	ATP luminescence	72 h	3400 nM
CCN1CCN(c2ccc(Nc3cc(N(C)C(=O)Nc4c(Cl)c(OC)cc(OC)c4Cl)ncn3)cc2)CC1	NCI-H716	ATP luminescence	96 h	5.76 nM
CN1C(=O)c2cc(C(N)=O)nc3c(N)c(Cl)c(N)c1c23	HCC4017	–	–	15900 nM
NCCOc1cc(NC(=O)c2cccc(C(=O)Nc3cc(OCCN)c4ccccc4n3)n2)nc2ccccc12	HT-1080	ATP luminescence	72 h	300 nM
CCCCN(Cc1ccc(C(=O)NO)cc1)C(=O)Nc1ccccc1	SUP-B15	ATP luminescence	72 h	8660 nM
NCCCOc1cc(NC(=O)c2cccc(C(=O)Nc3cc(OCCCN)c4ccccc4n3)n2)nc2ccccc12	HT-1080	ATP luminescence	72 h	1100 nM
O=C(Nc1cccc(CO)c1)c1c[nH]c2ccc(Cl)cc12	T24	MTT	–	16000 nM
COc1cc(OC)c(/C=C/S(=O)(=O)Nc2ccc(OC)c(N)c2)c(OC)c1	NCI-H187	trypan blue	96 h	4 nM
Cc1ccc2nc(Cl)c(C=C3C(=O)Nc4ccccc43)cc2c1	CHO	MTT	72 h	80000 nM
O=C(Nc1cc(OCCN2CCCC2)c2ccccc2n1)c1cc(OCc2ccc(F)cc2)cc(C(=O)Nc2cc(OCCN3CCCC3)c3ccccc3n2)n1	HT-1080	ATP luminescence	72 h	8500 nM
CC(C)C[C@H](NC(=O)[C@H](Cc1ccccc1)NC(=O)c1cnccn1)B(O)O	HT-1080	ATP luminescence	–	13 nM
Clc1ccc2c(NCCN(Cc3ccccn3)Cc3ccccn3)ccnc2c1	CHO	MTT	–	> 240000 nM
CCN(CC)CCCC(C)Nc1cnc(C(=O)Nc2cc(F)cc3cccnc23)cn1 (stereo not drawn)	Pan02	MTT	–	4300 nM
CN(C)CCOc1cc(NC(=O)c2cc(Cl)cc(C(=O)Nc3cc(OCCN(C)C)c4ccccc4n3)n2)nc2ccccc12	HT-1080	ATP luminescence	72 h	2200 nM
CCCCCCCCCCCC(=O)Oc1c(C)c(O)c(C(=O)/C=C/c2ccccc2)c(OC)c1C	SH-SY5Y	SRB	72 h	> 50000 nM
